Source: ChEMBL document CHEMBL1125291, “New 8-(trifluoromethyl)-substituted quinolones. The benefits of the 8-fluoro group with reduced phototoxic risk” (1992)
In brackets after ≈: the same amount, converted by molar mass. Several values for one entry are separate records, joined by “and”; a condition that tells them apart may be missing. Equal values may be shown once.

How the values were obtained:
Mus musculus [1] = species: Mus musculus; assay: Dose required to induce phototoxic reaction in 50% of mice by probit method at different dosage forms.; format: functional
Escherichia coli [2] = assay: In vivo efficacy in mouse protection test in Escherichia coli Vogel administered by subcutaneous injection.; format: functional; conditions: Escherichia coli, sc; read-out: PD50
Outline: (§1)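 Acute lethal systemic infections in female Charles River CD-1 mice. A single dose was given at challenge, orally by gavage or by subcutaneous injection. PD50 (median protective dose, mg/kg) was determined.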

Streptococcus pyogenes [3] = assay: In vivo efficacy (s.c.) against Streptococcus pyogenes C-203 in mouse protection test; format: functional; conditions: Streptococcus pyogenes, sc; read-out: PD50; outline: as §1
Staphylococcus aureus [4] = assay: Minimum inhibitory concentration (MIC) against gram positive bacteria Staphylococcus aureus H-228.; format: functional; conditions: Staphylococcus aureus; read-out: MIC
Outline: (§2)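 MICs were determined by standard broth microtitration against 11 Gram-positive and Gram-negative organisms, in µg/mL. Values come from duplicate or triplicate experiments and are accurate to ±50%.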

Pseudomonas aeruginosa [5] = assay: Minimum inhibitory concentration (MIC) against gram negative bacteria Pseudomonas aeruginosa UI-18.; format: functional; conditions: Pseudomonas aeruginosa; read-out: MIC; outline: as §2
Mus musculus [6] = assay: Maximum tolerance dose was measured for phototoxic skin reaction by po administration; format: functional
Mus musculus [7] = species: Mus musculus; assay: Days of the first positive reaction in […] mice.; format: functional
Outline: (§3)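 Phototoxic skin reaction test in depilated female CD-1 mice. A single oral dose (gavage) or subcutaneous dose was given, followed 1 h later by 3 h of UVA exposure (320–400 nm). The regimen was repeated for up to 4 consecutive days, with initial doses of 30, 100 and 300 mg/kg. PTD50 was derived by the probit method. The first day of positive reaction and the no-effect dose were taken from the raw data.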

Enterococcus faecalis = assay: Minimum inhibitory concentration (MIC) against gram positive bacteria Streptococcus faecalis MGH-2.; format: functional; conditions: Enterococcus faecalis; read-out: MIC; outline: as §2
Mus musculus [8] = species: Mus musculus; assay: Dose which has no effect to induce phototoxic reaction in 50% of mice by probit method.; format: functional
Escherichia coli [9] = assay: Minimum inhibitory concentration (MIC) against gram negative bacteria Escherichia coli H-560.; format: functional; conditions: Escherichia coli; read-out: MIC; outline: as §2
[10] = Minimum inhibitory concentration (MIC) against gram negative bacteria Prot. rettgeri M-1771.; format: functional, Providencia rettgeri; conditions: Providencia rettgeri; read-out: MIC; outline: as §2
Mus musculus [11] = species: Mus musculus; assay: Number of mice which show positive phototoxic reaction.; format: functional; outline: as §3
Streptococcus pneumoniae [12] = assay: Minimum inhibitory concentration (MIC) against gram positive bacteria Streptococcus pneumoniae SV-1.; format: functional; conditions: Streptococcus pneumoniae; read-out: MIC; outline: as §2
Staphylococcus aureus [13] = assay: Minimum inhibitory concentration (MIC) against gram positive bacteria Staphylococcus aureus UC-76.; format: functional; conditions: Staphylococcus aureus; read-out: MIC; outline: as §2
Enterobacter cloacae = assay: Minimum inhibitory concentration (MIC) against gram negative bacteria Enterobacter cloacae MA-2646.; format: functional
Streptococcus pyogenes [14] = assay: Minimum inhibitory concentration (MIC) against gram positive bacteria Streptococcus pyogenes C-203.; format: functional; conditions: Streptococcus pyogenes; read-out: MIC; outline: as §2
Escherichia coli [15] = assay: Minimum inhibitory concentration (MIC) against gram negative bacteria Escherichia coli Vogel.; format: functional; conditions: Escherichia coli; read-out: MIC; outline: as §2
Klebsiella pneumoniae = assay: Minimum inhibitory concentration (MIC) against gram negative bacteria Klebsiella pneumoniae MGH-2.; format: functional; conditions: Klebsiella pneumoniae; read-out: MIC; outline: as §2
Escherichia coli [16] = assay: In vivo efficacy in mouse protection test in Escherichia coli Vogel dose administered orally by gavage.; format: functional; conditions: Escherichia coli, po; read-out: PD50; outline: as §1
Streptococcus pyogenes [17] = assay: In vivo efficacy (orally) against Streptococcus pyogenes C-203 in mouse protection test; format: functional; conditions: Streptococcus pyogenes, po; read-out: PD50; outline: as §1
[18] = Number of mice which show positive phototoxic reaction in 5 mice at peroral dose; format: functional, Mus musculus
Outline: (§4)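 Depilated female CD-1 mice got a single oral (gavage) or subcutaneous dose, then UVA (320–400 nm) exposure for 3 h starting 1 h post-dose. This was repeated for up to 4 consecutive days. Initial doses were 30, 100 and 300 mg/kg. PTD50 was derived by probit. First day of positive reaction and no-effect dose were taken from the raw data.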

Mus musculus [19] = assay: Maximum tolerance dose was measured for phototoxic skin reaction by sc administration; format: functional; outline: as §4
Pseudomonas aeruginosa [20] = assay: In vivo efficacy (orally) against Pseudomonas aeruginosa in mouse protection test; format: functional; conditions: Pseudomonas aeruginosa, po; read-out: PD50; outline: as §1
Streptococcus pneumoniae [21] = assay: In vivo efficacy (s.c.) against Streptococcus pneumoniae SV-1 in mouse protection test; format: functional; conditions: Streptococcus pneumoniae, sc; read-out: PD50; outline: as §1
[22] = Number of mice which show positive phototoxic reaction in 5 mice at subcutaneous dose; format: functional, Mus musculus; outline: as §4
Streptococcus pneumoniae [23] = assay: In vivo efficacy (orally) against Streptococcus pneumoniae SV-1 in mouse protection test; format: functional; conditions: Streptococcus pneumoniae, po; read-out: PD50; outline: as §1
Pseudomonas aeruginosa [24] = assay: In vivo efficacy (s.c.) against Pseudomonas aeruginosa in mouse protection test; format: functional; conditions: Pseudomonas aeruginosa, sc; read-out: PD50; outline: as §1
Mus musculus [25] = species: Mus musculus; assay: Number of mice which show positive phototoxic reaction in 5 mice; format: functional

NC1CCCN(c2c(F)cc3c(=O)c(C(=O)O)cn(C4CC4)c3c2C(F)(F)F)C1 (centres undefined)
PTD50 (Mus musculus [1]): >100 mg/kg
ED50 (Escherichia coli [2]): 3.2 mg/kg
ED50 (Streptococcus pyogenes [3]): 12 mg/kg
MIC (Staphylococcus aureus [4]): 0.2 µg/mL (≈ 0.484 µM)
MIC (Pseudomonas aeruginosa [5]): 1.6 µg/mL (≈ 3.87 µM)
MTD (Mus musculus [6]): 100 mg/kg
Day of first positve reaction (Mus musculus [7]): 0
MIC (Enterococcus faecalis): 0.2 µg/mL (≈ 0.484 µM)
No effect dose (Mus musculus [8]): 100 mg/kg
MIC (Escherichia coli [9]): 0.1 µg/mL (≈ 0.242 µM)
MIC [10]: 0.4 µg/mL (≈ 0.968 µM)
No. of pos rxns (Mus musculus [11]): 0
MIC (Streptococcus pneumoniae [12]): 0.2 µg/mL (≈ 0.484 µM)
MIC (Staphylococcus aureus [13]): 0.025 µg/mL (≈ 0.0605 µM)
MIC (Enterobacter cloacae): 0.1 µg/mL (≈ 0.242 µM)
MIC (Streptococcus pyogenes [14]): 0.2 µg/mL (≈ 0.484 µM)
MIC (Escherichia coli [15]): 0.1 µg/mL (≈ 0.242 µM)
MIC (Klebsiella pneumoniae): 0.2 µg/mL (≈ 0.484 µM)
ED50 (Escherichia coli [16]): 11.8 mg/kg
ED50 (Streptococcus pyogenes [17]): 35 mg/kg

NC1CCCN(c2c(F)cc3c(=O)c(C(=O)O)cn(C4CC4)c3c2F)C1 (centres undefined)
PTD50 (Mus musculus [1]): >100 mg/kg
ED50 (Escherichia coli [2]): 1.4 mg/kg
ED50 (Streptococcus pyogenes [3]): 3.4 mg/kg
MIC (Staphylococcus aureus [4]): 0.1 µg/mL (≈ 0.275 µM)
MIC (Pseudomonas aeruginosa [5]): 0.2 µg/mL (≈ 0.55 µM)
MTD (Mus musculus [6]): 100 mg/kg
Day of first positve reaction (Mus musculus [7]): 0
MIC (Enterococcus faecalis): 0.1 µg/mL (≈ 0.275 µM)
No effect dose (Mus musculus [8]): 100 mg/kg
MIC (Escherichia coli [9]): 0.2 µg/mL (≈ 0.55 µM)
MIC [10]: 0.2 µg/mL (≈ 0.55 µM)
No. of pos rxns (Mus musculus [11]): 0
MIC (Streptococcus pneumoniae [12]): 0.1 µg/mL (≈ 0.275 µM)
MIC (Staphylococcus aureus [13]): 0.025 µg/mL (≈ 0.0688 µM)
MIC (Enterobacter cloacae): 0.2 µg/mL (≈ 0.55 µM)
MIC (Streptococcus pyogenes [14]): 0.1 µg/mL (≈ 0.275 µM)
MIC (Escherichia coli [15]): 0.2 µg/mL (≈ 0.55 µM)
MIC (Klebsiella pneumoniae): 0.2 µg/mL (≈ 0.55 µM)
ED50 (Escherichia coli [16]): 4.7 mg/kg
ED50 (Streptococcus pyogenes [17]): 32 mg/kg

CCn1cc(C(=O)O)c(=O)c2cc(F)c(N3CCNCC3)cc21 [NORFLOXACIN]
PTD50 (Mus musculus [1]): >300 mg/kg and 172 mg/kg
No. of pos rxns [18]: 0
ED50 (Escherichia coli [2]): 0.6 mg/kg
ED50 (Streptococcus pyogenes [3]): 45 mg/kg
MTD (Mus musculus [19]): 300 mg/kg
ED50 (Pseudomonas aeruginosa [20]): 76 mg/kg
MIC (Staphylococcus aureus [4]): 0.8 µg/mL (≈ 2.51 µM)
MIC (Pseudomonas aeruginosa [5]): 0.2 µg/mL (≈ 0.626 µM)
MTD (Mus musculus [6]): 300 mg/kg
ED50 (Streptococcus pneumoniae [21]): 150 mg/kg
No. of pos rxns [22]: 5
MIC (Enterococcus faecalis): 1.6 µg/mL (≈ 5.01 µM)
No effect dose (Mus musculus [8]): 300 mg/kg and 100 mg/kg
ED50 (Streptococcus pneumoniae [23]): > 100 mg/kg
MIC (Escherichia coli [9]): 0.1 µg/mL (≈ 0.313 µM)
MIC [10]: 0.025 µg/mL (≈ 0.0783 µM)
MIC (Streptococcus pneumoniae [12]): 1.6 µg/mL (≈ 5.01 µM)
MIC (Staphylococcus aureus [13]): 0.05 µg/mL (≈ 0.157 µM)
MIC (Enterobacter cloacae): 0.1 µg/mL (≈ 0.313 µM)
MIC (Streptococcus pyogenes [14]): 0.8 µg/mL (≈ 2.51 µM)
MIC (Escherichia coli [15]): 0.025 µg/mL (≈ 0.0783 µM)
MIC (Klebsiella pneumoniae): 0.05 µg/mL (≈ 0.157 µM)
ED50 (Escherichia coli [16]): 4 mg/kg
ED50 (Streptococcus pyogenes [17]): > 100 mg/kg
ED50 (Pseudomonas aeruginosa [24]): 11 mg/kg

NC1CCN(c2c(F)cc3c(=O)c(C(=O)O)cn(C4CC4)c3c2C(F)(F)F)C1 (centres undefined)
PTD50 (Mus musculus [1]): >300 mg/kg
ED50 (Escherichia coli [2]): 1.4 mg/kg
ED50 (Streptococcus pyogenes [3]): 26 mg/kg
ED50 (Pseudomonas aeruginosa [20]): 53 mg/kg
MIC (Staphylococcus aureus [4]): 0.1 µg/mL (≈ 0.25 µM)
MIC (Pseudomonas aeruginosa [5]): 1.6 µg/mL (≈ 4.01 µM)
MTD (Mus musculus [6]): 300 mg/kg
ED50 (Streptococcus pneumoniae [21]): 26 mg/kg
Day of first positve reaction (Mus musculus [7]): 0
MIC (Enterococcus faecalis): 0.4 µg/mL (≈ 1 µM)
No effect dose (Mus musculus [8]): 300 mg/kg
ED50 (Streptococcus pneumoniae [23]): 25 mg/kg
MIC (Escherichia coli [9]): 0.025 µg/mL (≈ 0.0626 µM)
MIC [10]: 0.4 µg/mL (≈ 1 µM)
No. of pos rxns (Mus musculus [25]): 0
MIC (Streptococcus pneumoniae [12]): 0.4 µg/mL (≈ 1 µM)
MIC (Staphylococcus aureus [13]): 0.05 µg/mL (≈ 0.125 µM)
MIC (Enterobacter cloacae): 0.05 µg/mL (≈ 0.125 µM)
MIC (Streptococcus pyogenes [14]): 0.4 µg/mL (≈ 1 µM)
MIC (Escherichia coli [15]): 0.05 µg/mL (≈ 0.125 µM)
MIC (Klebsiella pneumoniae): 0.2 µg/mL (≈ 0.501 µM)
ED50 (Escherichia coli [16]): 2.9 mg/kg
ED50 (Streptococcus pyogenes [17]): 32 mg/kg
ED50 (Pseudomonas aeruginosa [24]): 23 mg/kg
